The text below walks through data of ChEMBL document CHEMBL4270576, “Discovery of a benzenesulfonamide-based dual inhibitor of microsomal prostaglandin E2 synthase-1 and 5-lipoxygenase that favorably modulates lipid mediator biosynthesis in inflammation” (Eur J Med Chem, 2018).

The structures appear in SMILES notation.

Data set [1] deals with T1, Polyunsaturated fatty acid lipoxygenase ALOX12 (Homo sapiens) (UniProt P18054).
T1 sequence (whole entry): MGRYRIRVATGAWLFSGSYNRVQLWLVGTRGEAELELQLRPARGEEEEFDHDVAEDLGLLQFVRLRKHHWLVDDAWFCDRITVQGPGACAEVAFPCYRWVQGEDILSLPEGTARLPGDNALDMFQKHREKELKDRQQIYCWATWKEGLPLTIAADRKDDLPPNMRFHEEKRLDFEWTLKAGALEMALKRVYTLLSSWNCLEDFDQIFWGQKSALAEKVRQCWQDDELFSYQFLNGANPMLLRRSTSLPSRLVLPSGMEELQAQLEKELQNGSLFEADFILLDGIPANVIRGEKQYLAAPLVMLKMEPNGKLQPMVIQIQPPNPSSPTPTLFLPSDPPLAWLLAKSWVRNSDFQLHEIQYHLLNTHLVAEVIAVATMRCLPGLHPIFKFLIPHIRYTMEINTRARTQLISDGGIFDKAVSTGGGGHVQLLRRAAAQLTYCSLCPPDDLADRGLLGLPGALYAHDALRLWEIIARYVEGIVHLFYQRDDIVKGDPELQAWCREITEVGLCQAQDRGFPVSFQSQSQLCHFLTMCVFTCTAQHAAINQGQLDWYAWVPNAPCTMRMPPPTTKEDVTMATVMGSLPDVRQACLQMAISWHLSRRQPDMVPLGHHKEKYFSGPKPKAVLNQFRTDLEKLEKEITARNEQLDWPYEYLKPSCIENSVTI
Put plainly: Modulation of 12-LO-mediated 14-HDHA level in human M2 macrophages derived from IL4-polarized human monocyte derived macrophages at 3 uM preincubated for 15 mins followed by Escherichia coli (O6:K2:H1) challenge for 90 mins by LC-MS/MS analysis. The method, boiled down: (§1)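 Monocytes differentiated 6 days with M-CSF (20 ng/ml), then polarized 48 h with IL-4 20 ng/ml (M2). Cells (2 × 10^6) in PBS/1 mM CaCl2 pre-incubated 15 min at 37 °C with 3 µM compound or 0.1% DMSO, then challenged with E. coli O6:K2:H1 (1:50) for 90 min. Lipid mediators extracted by SPE with deuterated internal standards and quantified by UPLC-MS/MS as % of vehicle.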

Data set [2] deals with T2, Polyunsaturated fatty acid lipoxygenase ALOX15 (Homo sapiens) (UniProt P16050).
T2 sequence (whole entry): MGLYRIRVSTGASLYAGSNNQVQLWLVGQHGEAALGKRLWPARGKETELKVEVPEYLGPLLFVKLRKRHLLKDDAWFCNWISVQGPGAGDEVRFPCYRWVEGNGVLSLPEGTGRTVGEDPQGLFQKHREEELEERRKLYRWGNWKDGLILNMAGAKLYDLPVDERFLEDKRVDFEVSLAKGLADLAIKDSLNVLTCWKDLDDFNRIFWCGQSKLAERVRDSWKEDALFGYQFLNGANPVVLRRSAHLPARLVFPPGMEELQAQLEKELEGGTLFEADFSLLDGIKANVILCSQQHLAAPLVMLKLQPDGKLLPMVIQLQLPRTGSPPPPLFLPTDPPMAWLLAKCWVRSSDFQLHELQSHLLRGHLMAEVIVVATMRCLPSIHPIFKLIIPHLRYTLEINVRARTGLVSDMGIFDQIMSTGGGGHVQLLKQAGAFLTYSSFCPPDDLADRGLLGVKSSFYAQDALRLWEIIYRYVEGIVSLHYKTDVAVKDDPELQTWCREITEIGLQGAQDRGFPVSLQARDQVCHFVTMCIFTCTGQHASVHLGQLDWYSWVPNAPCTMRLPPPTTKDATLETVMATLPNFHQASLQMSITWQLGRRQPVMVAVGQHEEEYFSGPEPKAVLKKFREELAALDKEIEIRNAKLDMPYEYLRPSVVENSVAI
The data set can be described thus: Modulation of 15-LO-mediated 7-HDHA level in human M2 macrophages derived from IL4-polarized human monocyte derived macrophages at 3 uM preincubated for 15 mins followed by Escherichia coli (O6:K2:H1) challenge for 90 mins by LC-MS/MS analysis. In outline: as §1

Data set [3] deals with T3, Cyclooxygenase (Homo sapiens, UniProt P35354+P23219). The data set can be described thus: Modulation of COX1/2-mediated 11-HETE level in human M2 macrophages derived from IL4-polarized human monocyte derived macrophages at 3 uM preincubated for 15 mins followed by Escherichia coli (O6:K2:H1) challenge for 90 mins by LC-MS/MS analysis. It is filed as ADME. The following applies: 1.5 h. The method, boiled down:
as §1

In data set [4] the test system is Macrophage cell line. Put plainly: Modulation of 4-HDHA level in human M2 macrophages derived from IL4-polarized human monocyte derived macrophages at 3 uM preincubated for 15 mins followed by Escherichia coli (O6:K2:H1) challenge for 90 mins by LC-MS/MS analysis. It is filed as functional. The method, boiled down: as §1
For data set [5], the target named is T4, Prostaglandin E synthase (Homo sapiens) (UniProt O14684).
T4 sequence (whole entry): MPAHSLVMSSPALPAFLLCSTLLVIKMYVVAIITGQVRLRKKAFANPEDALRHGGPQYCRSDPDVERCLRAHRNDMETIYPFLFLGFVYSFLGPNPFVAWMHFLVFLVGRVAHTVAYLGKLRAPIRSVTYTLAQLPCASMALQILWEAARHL
Put plainly: Inhibition of mPGES-1 in LPS/IFNgamma-differentiated human M1 macrophages assessed as effect on PGE2 level at 3 uM preincubated for 15 mins followed by Escherichia coli (O6:K2:H1) challenge for 90 mins by LC-MS/MS analysis. Set-up: scale not given: the % may be the effect or the level left. In outline: (§2)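 Monocytes differentiated 6 days with GM-CSF (20 ng/ml) in RPMI/10% FCS, then polarized 48 h with LPS 100 ng/ml plus IFN-γ 20 ng/ml (M1). Cells (2 × 10^6) in PBS with 1 mM CaCl2 pre-incubated 15 min at 37 °C with 3 µM compound or 0.1% DMSO, then E. coli O6:K2:H1 (1:50) for 90 min. Methanol with deuterated standards added; SPE; UPLC-MS/MS; expressed as % of vehicle.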

The species entered for data set [6] is Homo sapiens. The data set can be described thus: Modulation of LO-mediated PDX level in human M2 macrophages derived from IL4-polarized human monocyte derived macrophages at 3 uM preincubated for 15 mins followed by Escherichia coli (O6:K2:H1) challenge for 90 mins by LC-MS/MS analysis. In outline:
as §1

The target in data set [7] is T1, Polyunsaturated fatty acid lipoxygenase ALOX12 (Homo sapiens). Put plainly: Modulation of 12-LO-mediated 12-HEPE level in human M2 macrophages derived from IL4-polarized human monocyte derived macrophages at 3 uM preincubated for 15 mins followed by Escherichia coli (O6:K2:H1) challenge for 90 mins by LC-MS/MS analysis. The method, boiled down:
as §1

Data set [8] has as its target T3, Cyclooxygenase. Put plainly: Modulation of COX1/2-mediated TXB2 level in human M1 macrophages derived from LPS/IFNgamma-polarized human monocyte derived macrophages at 3 uM preincubated for 15 mins followed by Escherichia coli (O6:K2:H1) challenge for 90 mins by LC-MS/MS analysis. The following applies: 1.5 h. The data set is classed as protein assay. The method, boiled down:
as §2

Data set [9] has as its system Macrophage cell line. The data set can be described thus: Modulation of 13-HDHA level in human M2 macrophages derived from IL4-polarized human monocyte derived macrophages at 3 uM preincubated for 15 mins followed by Escherichia coli (O6:K2:H1) challenge for 90 mins by LC-MS/MS analysis. The data set is classed as functional. The method, boiled down: as §1

`O=C(O)c1ccc(N(Cc2cccc(OCc3ccccc3)c2)S(=O)(=O)c2ccc(-c3ccccc3)cc2)cc1`: the Activity was 125% in data set [1]; 107% in data set [2]; 106% in [3]; 86% in data set [4]; 72% in [5]; 125% in data set [6]. Further, the results for the Activity in data set [7], in data set [8] and in data set [9] were 140%, 92% and 127%, respectively.
